Consider 23 molecules from ChEMBL document CHEMBL1138298, “Synthesis and evaluation of 7H-8,9-dihydropyrano[2,3-c]imidazo[1,2-a]pyridines as potassium-competitive acid blockers” (J Med Chem, 2007).

Activity calls are given as the source filed them. The calls are words filed in the database; no cut-off is given here. Bounds are passed on as bounds.

One data set is filed under the species Sus scrofa. The data set can be described thus: (§1) Inhibition of H+/K+ ATPase in hog gastric mucosa. The class given is tissue-based. The method, boiled down: (§2)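 Hog gastric mucosa H+/K+-ATPase (0.5-1 µg/100 µL, with nigericin 1:1) in 4 mM Pipes/8 mM Tris pH 7.4, 0.25 M sucrose, 1 mM MgCl2, stimulated by 1 mM KCl. Compound 1e-4 to 1e-9 M final from DMSO stocks. Started with 1 mM Na-ATP, 30 min room temperature. Phosphate read by malachite green at 680 nm after 15 min.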

Data set [1] has as its system Rattus norvegicus. The data set can be described thus: Inhibition of pentagastrin-stimulated acid secretion in perfused Ghosh Schild rat stomach at 1 umol/kg, intraduodenal. The class given is functional. Set-up: scale not given: the % may be the effect or the level left. The method, boiled down:
(§3)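 Anaesthetised rat with perfused stomach: 37 °C saline at 0.5 mL/min. Effluent titrated to pH 7 with 0.01 N NaOH in 15-min fractions. Secretion driven by continuous iv pentagastrin, 1 µg/kg (1.65 mL/h). Compound given intraduodenally in 2.5 mL/kg volume 60 min after infusion start. Body temperature held at 37.8-38 °C.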

Data set [2] in a line: Dissociation constant, pKa of the compound. The class given is physicochemical. In outline:
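Potentiometric cosolvent titration in 0.15 mol/L KCl, pH 2.0-11.0, 25 °C, methanol as cosolvent in varying portions; titrants 0.5 mol/L KOH and HCl.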

Data set [3] in a line: Distribution coefficient, log D of the compound. The class given is physicochemical. The following applies: octanol/water. The method, boiled down:
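Distribution between 1-octanol and aqueous KCl measured by potentiometric titration over pH 2.0-11.0 at 25 °C.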

Data set [4] is described as follows: as §1. The class given is tissue-based, Sus scrofa. In outline:
as §2

The subject of data set [5] is Rattus norvegicus. The data set can be described thus: Inhibition of pentagastrin-stimulated acid secretion in perfused Ghosh Schild rat stomach at 3 umol/kg, intraduodenal. The class given is functional. Set-up: scale not given: the % may be the effect or the level left. In outline: as §3
In a further data set the test system is Gastric gland. The data set is described as follows: Inhibition of acid secretion in rabbit intact gastric glands assessed as […] accumulation. The class given is functional, tissue-based. The note with it: Oryctolagus cuniculus. The method, boiled down: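 Isolated gastric glands in Krebs-Henseleit with 2 mg/mL rabbit serum albumin and 2 mg/mL glucose. Incubated 30 min at 37 °C, shaking, with 0.125 µM 14C-aminopyrine at pH 7.4, stimulated by 1 mM dibutyryl cAMP, inhibitor 3 nM-100 µM. Stopped by centrifugation. Accumulation taken from pellet/supernatant radioactivity ratio. IC50 from fitted inhibition equation.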

Data set [6] has as its system Rattus norvegicus. The data set is described as follows: Inhibition of pentagastrin-stimulated acid secretion in perfused Ghosh Schild rat stomach at 0.3 umol/kg, intraduodenal. The class given is functional. Also noted: scale not given: the % may be the effect or the level left. In outline: as §3

`COCCNC(=O)c1c(C)nc2c3c(c(C(=O)N(C)C)cn12)CCC(c1ccccc1)O3` (racemic): the outcome in the data set filed under Sus scrofa was inactive. Further, in the data set on Rattus norvegicus [1], the Activity was 54%. The pKa in data set [2] came out at 4.38. This molecule also came in with a logD in data set [3] of 1.95.

Consider `Cc1nc2c3c(c(C(=O)N(C)C)cn2c1C)CC[C@H](c1ccccc1)O3`, for which, in data set [4], the pIC50 came to 5.4. The molecule also yielded an Activity with Rattus norvegicus [5] of 36%. In addition, the IC50 with Gastric gland was 2510 nM.

Regarding `Cc1nc2c3c(c(C(=O)N4CC(O)C4)cn2c1C)CCC(c1ccccc1)O3` (racemic), the pIC50 in data set [4] amounted to 5.9. In addition, the pKa in data set [2] was 6.63. This molecule displayed an Activity in the data set with Rattus norvegicus [5] of 54%. In addition, the logD in data set [3] was found to be 2.19. Also, the IC50 in the data set on Gastric gland is 63100 nM.

Regarding `Cc1nc2c3c(c(C(=O)N(C)C)cn2c1Br)CC[C@H](c1ccccc1)O3`, the pIC50 in data set [4] is reported as < 4. The molecule also returned an Activity with Rattus norvegicus [5] of 38%. Besides, the IC50 in the data set with Gastric gland is 31600 nM.

Turning to `CON(C)C(=O)c1cn2c(C)c(C)nc2c2c1CC[C@H](c1ccccc1)O2`, the pIC50 in data set [4] is 4.5. The molecule further gave an Activity with Rattus norvegicus [5] of 20%.

Consider `Cc1nc2c3c(c(C(=O)O)cn2c1C)CCC(c1ccccc1)O3` (racemic), for which the pIC50 in data set [4] came to 5.2. Further, the pKa in data set [2] is 2.65. The same molecule yielded an Activity in the data set on Rattus norvegicus [5] of 15%. Also, in data set [3], the logD is 0.7. The IC50 with Gastric gland is 25100 nM.

On to `Cc1nc2c3c(c(C(=O)NC4CC4)cn2c1C)CC[C@H](c1ccccc1)O3`, for which the negative-log IC50 (pIC50) in data set [4] amounted to 5.1. In addition, the Activity with Rattus norvegicus [5] amounted to 40%. Moreover, the IC50 in the data set on Gastric gland is 2000 nM.

Regarding `CCc1c(C)nc2c3c(c(C(=O)N(C)C)cn12)CC[C@H](c1ccccc1)O3`, the pIC50 in data set [4] was determined as 4.4. The molecule further showed an Activity with Rattus norvegicus [5] of 20%. In the data set on Gastric gland, the IC50 is 10000 nM.

For `Cc1nc2c3c(c(C(=O)N(C)C)cn2c1C)CC[C@H](c1ccccc1F)O3`, in data set [4], the pIC50 is listed as 5.3. In the data set with Rattus norvegicus [5], this molecule registered an Activity of 42%. For the same molecule, in the data set on Gastric gland, the IC50 was 398 nM.

In the case of `Cc1nc2c3c(c(C(=O)N(C)C)cn2c1C(=O)N(C)C)CCC(c1ccccc1)O3` (racemic), in the data set filed under Sus scrofa, the outcome was inactive. In the data set with Rattus norvegicus [1], the Activity is listed as 26%. The molecule further displayed a pKa in data set [2] of 4.51. For the same molecule, the logD in data set [3] is 1.69.

`Cc1nc2c3c(c(C(=O)N4CCC4)cn2c1C)CC[C@H](c1ccccc1)O3` showed a pIC50 in data set [4] of 5.1. In addition, the Activity in the data set with Rattus norvegicus [5] stood at 37%. For the same molecule, in the data set with Gastric gland, the IC50 is 1580 nM.

Consider `CC(=O)c1c(C)nc2c3c(c(C(=O)N(C)C)cn12)CC[C@H](c1ccccc1)O3`, for which the pIC50 in data set [4] is recorded as < 4. This molecule returned an Activity in the data set with Rattus norvegicus [5] of 31%. In addition, in the data set with Gastric gland, the outcome was inactive.

In the case of `Cc1nc2c3c(c(C(N)=O)cn2c1C)CC[C@H](c1ccccc1)O3`, the Activity with Rattus norvegicus [5] is given as 30%. For the same molecule, the IC50 in the data set on Gastric gland is 25100 nM.

Molecule `CNC(=O)c1cn2c(C)c(C)nc2c2c1CC[C@@H](c1ccccc1)O2` gave a pIC50 in data set [4] of 6.3. The molecule further had an Activity in the data set with Rattus norvegicus [6] of 62%. For the same molecule, the IC50 in the data set with Gastric gland was 2000 nM.

Take `CNC(=O)c1cn2c(C)c(C)nc2c2c1CC[C@H](c1ccccc1)O2`: the negative logarithm of the IC50 (pIC50) in data set [4] turned out to be 4.4. In the data set with Rattus norvegicus [5], this molecule registered an Activity of 38%. Moreover, the IC50 in the data set on Gastric gland was 5010 nM.

The molecule `Cc1nc2c3c(c(C(=O)N(C)C)cn2c1C)CCC(c1cccs1)O3` (racemic) returned a pIC50 in data set [4] of 5.3. Besides, the Activity in the data set with Rattus norvegicus [1] is listed as 46%. Besides, in data set [2], the pKa worked out at 6.64. In data set [3], this molecule yielded a log distribution coefficient (logD) of 2.05. Further, in the data set with Gastric gland, the IC50 is 631 nM.

Turning to `Cc1nc2c3c(ccn2c1C)CCC(c1ccccc1)O3` (racemic), in data set [4], the pIC50 was 6.9. The Activity with Rattus norvegicus [1] is recorded as 26%. In data set [2], this molecule returned a pKa of 7.73. Further, in data set [3], the logD turned out to be 3.5. In the data set on Gastric gland, the IC50 is 316 nM.

On to `Cc1nc2c3c(c(C(=O)N4CCC4)cn2c1C)CCC(c1ccccc1)O3` (racemic), for which the pIC50 in data set [4] worked out at 6.2. The molecule further had an Activity in the data set on Rattus norvegicus [1] of 75%. The pKa in data set [2] worked out at 6.64. The logD in data set [3] worked out at 2.6. Moreover, the IC50 in the data set with Gastric gland is 398 nM.

Consider `CCOc1ccc(NC(=O)c2cn3c(C)c(C)nc3c3c2CCC(c2ccccc2)O3)cc1` (racemic), for which the pIC50 in data set [4] was > 6. This molecule also came in with an Activity with Rattus norvegicus [1] of 33%. The molecule further yielded a pKa in data set [2] of 6.57. For the same molecule, in data set [3], the logD is 4.3. For the same molecule, the half-inhibitory concentration (IC50) in the data set with Gastric gland was 200 nM.

Molecule `Cc1nc2c3c(c(C(=O)NS(C)(=O)=O)cn2c1C)CCC(c1ccccc1)O3` (racemic) showed a pIC50 in data set [4] of 4.2. This molecule had a pKa in data set [2] of 2.5. Besides, the Activity with Rattus norvegicus [5] was 38%. In data set [3], the pH-dependent lipophilicity (logD) is 1.9. For the same molecule, the outcome with Gastric gland was inactive.

`CCN(CC)C(=O)c1cn2c(C)c(C)nc2c2c1CCC(c1ccccc1)O2` (racemic): in data set [4], the pIC50 is 5.2. The molecule further had an Activity in the data set on Rattus norvegicus [1] of 23%. The pKa in data set [2] stood at 6.75. Further, the logD in data set [3] is 3.2. For the same molecule, the IC50 in the data set with Gastric gland is 794 nM.

In data set [4], `Cc1nc2c3c(c(C(=O)N4CCNCC4)cn2c1C)CCC(c1ccccc1)O3` (racemic) yielded a pIC50 of 5.3. Further, the Activity with Rattus norvegicus [1] is 36%. Moreover, the pKa in data set [2] was 6.44. The same molecule displayed a logD in data set [3] of 1.53. Further, the result in the data set with Gastric gland was inactive.

On to `Cc1nc2c3c(c(C(=O)N4CCCC4)cn2c1C)CC[C@H](c1ccccc1)O3`, for which the pIC50 in data set [4] is 4.5. The Activity in the data set with Rattus norvegicus [5] is 27%. For the same molecule, in the data set on Gastric gland, the IC50 was 2510 nM.

As a reminder, the pKa is the pH at which an ionisable group is half protonated. A word on the logD: it is lipophilicity at a set pH, counting ionised and neutral species. Usually pIC50 stands for the IC50 on a negative log10 scale, so that one unit is a factor of ten. The term IC50 denotes the concentration at which inhibition is half-maximal.
